Assay outcomes deposited in PubChem BioAssay by Johns Hopkins Ion Channel Center.
TRPC4 potent: allosteric potentiators of mouse TRPC4 channel | B-score at 10 µM | HEK293 TRPC4beta/mu-opioid, DAMGO EC20, Fluo-4 Ca2+ flux; active compounds read high | AID 2227 | actives 0.42% (n = 310,000);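 active = B-score of calcium response area above 5 SD of library B-scores, with initial fluorescence ratio within 5 SD of library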;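 note: B-score of integrated fluorescence ratio over time as area under calcium response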
Kir21 inh: Kir2.1 (mouse) channel inhibition; HEK293-Kir2.1, FluxOR thallium flux fluorescence; active compounds read low; B-score at 10 µM; actives 0.85% (n = 310,000);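 active = fluorescence ratio B-score at or below minus 3 SD of library scores, with starting-brightness B-score within 2 SD, cut at about -4.2 in these data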;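 note: channel flux triggered by added potassium and thallium sulfate stimulus; B-score of peak minus minimum fluorescence over baseline after thallium stimulus; more negative B-score means stronger Kir2.1 block with less thallium influx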
Target sequence (P35561 whole entry, looked up): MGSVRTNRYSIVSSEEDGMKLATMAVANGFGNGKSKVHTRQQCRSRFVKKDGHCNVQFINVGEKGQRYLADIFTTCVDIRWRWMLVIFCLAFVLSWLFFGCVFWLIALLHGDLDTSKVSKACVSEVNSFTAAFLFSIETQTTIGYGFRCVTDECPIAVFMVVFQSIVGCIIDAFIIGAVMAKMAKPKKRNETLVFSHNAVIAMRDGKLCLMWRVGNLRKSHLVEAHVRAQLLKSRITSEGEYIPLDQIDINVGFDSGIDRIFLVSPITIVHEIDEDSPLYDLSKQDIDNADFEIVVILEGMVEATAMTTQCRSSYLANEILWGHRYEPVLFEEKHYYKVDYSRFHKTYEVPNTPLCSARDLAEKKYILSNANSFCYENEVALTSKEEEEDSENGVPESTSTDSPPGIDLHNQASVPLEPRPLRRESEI
TRPC6 inhibitor: mouse TRPC6 channel inhibition | Q61143 | HEK293-TRPC6, membrane potential dye, ACh-evoked depolarization; active compounds read low | B-score at 10 µM | actives 1.1% (n = 310,000);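 active = B-score under library mean minus 3 SD, initial fluorescence not abnormally high, positive integrated signal ratio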;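 note: B-score derived from integrated fluorescence ratio over the kinetic read; more negative B-score means stronger inhibition of depolarization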
TRPC6 activator: activates the mouse TRPC6 cation channel; Q61143; HEK293-TRPC6 membrane potential dye fluorescence; active compounds read high; B-score at 10 µM; actives 0.13% (n = 310,000);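 active = B-score of the integrated fluorescence ratio above library mean plus 3 SD, and starting fluorescence ratio within library mean plus 5 SD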;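 note: higher score means more depolarization so channel activation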
TRPC4 agonist: TRPC4 (mouse) channel activation. Q9QUQ5. HEK293 TRPC4beta/mu-opioid, Fluo4 calcium fluorescence; active compounds read high. B-score at 10 µM. actives 0.49% (n = 310,000). AID 2237;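 active = B-score above 5 SD of library B-scores, and initial fluorescence ratio not above library mean plus 5 SD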;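 note: positive B-score marks a calcium rise read as TRPC4 activation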
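Assay system: HEK293 stable line with TRPC4beta plus mu-opioid receptor; schedule: 45 min room-temperature Fluo4 loading, 110 s read; technique: kinetic Fluo4 calcium fluorescence; evaluation: integrated baseline-normalised fluorescence ratio, converted to per-well B score; controls: buffer (low) and maximal DAMGO (high)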
TRPC4 block: blocks the mouse TRPC4 cation channel; Q9QUQ5; HEK293 TRPC4beta/mu-opioid, DAMGO-evoked Fluo4 calcium flux; active compounds read low; B-score at 10 µM; actives 0.39% (n = 300,000);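 active = B-score over 3 SD under the library average, no early fluorescence shift, positive overall ratio signal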
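material = TRPC4beta/mu-opioid receptor HEK293 cell line | probe or stimulus = sequential submaximal and maximal DAMGO stimulation | compound dosing = one concentration per compound | measured by = Fluo4 Ca2+ flux fluorescence | evaluation = integrated fluorescence ratio relative to baseline, converted to per-well B score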
TRPC4 sel inh 2: mouse TRPC4 off-target activity of TRPC6 inhibitors, second screen | shares compounds with TRPC6 inhibitor | inhibition, % at 10 µM | AID 2776 | HEK293 TRPC4/MOR, membrane potential dye fluorescence; channel activated by saturating DAMGO dose | actives 42% (n = 920);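 active = compounds whose fluorescence signal differed from control wells by over 3 SD, either direction, in both duplicate plates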
TRPC4 spec: tests whether TRPC6 inhibitors also affect mouse TRPC4; shares compounds with TRPC6 inhibitor; HEK293 TRPC4/mu-opioid, membrane potential fluorescence; activity change, negative = inhibition, % at 10 µM; actives 61% (n = 920); AID 2777;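 active = rise or fall in signal beyond 3 SD of buffer-only wells in both replicate plates, either sign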;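 note: integrated kinetic ratio of fluorescence range over baseline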
HEK293 MPD ctr 2-1: second counter-screen for TRPC6 inhibitors: parental HEK293 cells. parental HEK293 membrane potential dye fluorescence; maximal acetylcholine challenge after compound addition. shares compounds with TRPC6 inhibitor. actives 31% (n = 920). signal change vs control, % at 10 µM. AID 2779;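 active = membrane potential signal moving either way by over 3 SD of the maximum-effect control, in both duplicate plates, meaning non-specific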
HEK293 MPD ctr-1: counter-screen for TRPC6 inhibitors: effect in parental HEK293 cells; shares compounds with TRPC6 inhibitor; parental HEK293 membrane potential dye fluorescence; membrane potential signal change, % at 10 µM; actives 60% (n = 920);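 active = membrane potential signal shifting up or down by more than 3 SD of buffer-only wells, on both duplicate plates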
HEK293 MPD ctr-2: checks TRPC6 modulator effects in parental HEK293 cells; shares compounds with TRPC6 inhibitor; membrane potential dye fluorescence; membrane potential signal change, % at 10 µM; actives 51% (n = 2,400);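 active = membrane potential signal moves up or down beyond 5 SD from buffer-only wells, on both duplicate plates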
HEK293 MPD ctr 2-2: second counter-screen for TRPC6 modulators: effect in parental HEK293 cells; shares compounds with TRPC6 inhibitor; membrane potential dye fluorescence; after compound, maximal acetylcholine stimulation; inhibition, % at 10 µM; actives 14% (n = 2,400); AID 488926;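 active = membrane potential signal drops by more than 5 SD from the mean control signal, in both duplicate plates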;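 note: plate controls were acetylcholine ECmax control wells for no effect and buffer only wells for full effect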
TRPC4/MOR mod: mouse TRPC4 off-target activity of TRPC6 modulators | shares compounds with TRPC6 inhibitor | HEK293 TRPC4/mu-opioid, membrane potential fluorescence | percent change from control (negative = decrease, positive = increase), % at 10 µM | actives 69% (n = 2,400) | AID 488927;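 active = membrane potential signal moved up or down beyond 5 SD of buffer control wells, in both duplicate plates, actives on both sides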;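 note: plate controls were assay buffer wells for no effect and DAMGO maximal-effect wells for full effect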
TRPC4/MOR inh 2: second check of whether TRPC6 modulators also affect mouse TRPC4; shares compounds with TRPC6 inhibitor; HEK293 TRPC4/mu-opioid, membrane potential dye fluorescence; stimulated with maximal-effect DAMGO; inhibition, % at 10 µM; actives 55% (n = 2,400);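 active = drop in membrane potential signal beyond 5 SD of the control wells in both duplicate plates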;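 note: TRPC4 counter screen for TRPC6 hits run under conditions tuned for TRPC6 not TRPC4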
TRPC6 inh conf: mouse TRPC6 inhibitor confirmation | inhibition, % at 10 µM | HEK293-TRPC6, membrane potential dye, ACh-evoked depolarization | actives 43% (n = 3,300) | shares compounds with TRPC6 inhibitor;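 active = fluorescence ratio falls more than 5 SD below the full-stimulation control mean, in both duplicate runs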;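 note: integrated fluorescence ratio of peak minus minimum over baseline after agonist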
TRPC6 act conf: confirmation of mouse TRPC6 activators; shares compounds with TRPC6 inhibitor; HEK293-TRPC6 membrane potential dye fluorescence, FDSS; activation, % at 10 µM; actives 11% (n = 2,800); AID 488961;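 active = ratio signal rise beyond 5 SD above unstimulated control wells' mean, seen in both duplicate runs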;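 note: plate controls were buffer EC0 wells for no effect and acetylcholine ECmax response for full effect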
* marks the source's active call; other numbers are inactive results; i = inactive; x = no result shown. Only some compounds are listed: those with a hit (about 2.9% of all), similar ones and a draw of the others.

SMILES | TRPC4 potent | Kir21 inh | TRPC6 inhibitor | TRPC6 activator | TRPC4 agonist | TRPC4 block | HEK293 MPD ctr-2 | HEK293 MPD ctr 2-2 | TRPC4/MOR mod | TRPC4/MOR inh 2 | TRPC6 inh conf | TRPC6 act conf | others
CCn1cc(CCCC(=O)NCc2ccccc2OC)c2ccccc21 | i | -1.71 | i | i | i | i | x | x | x | x | x | x
CC(=O)C1CCN(Cc2ccccc2)CC1 | i | 0 | i | i | i | i | x | x | x | x | x | x
O=C1C(=O)c2c(C(=O)c3ccccc3)coc2-c2ccccc21 | i | 2.24 | -6.2* | i | i | i | -79.5%* | i | -18.5%* | 71.5%* | 60.5%* | i
CC1(C)OC(=O)C(=NNc2ccc(Br)cc2)C(=O)O1 | i | 0.18 | i | i | i | i | x | x | x | x | x | x
C[n+]1cccc(/C=N/Nc2nc(Cl)c(C#N)c(Cl)c2Cl)c1 | i | 0.21 | -6.24* | i | i | i | i | 79.5%* | -13.5%* | i | i | i
COC(=O)c1ccc(N2CCN(C)CC2)c(NC(=O)c2ccc(Br)o2)c1 | i | 0.99 | -6.73* | i | 142* | i | -268.5%* | 82.5%* | -38.0%* | 94.5%* | 74.5%* | i
COCCCN1C(=O)c2[nH]nc(-c3cc(C)cc(C)c3O)c2C1c1ccc(O)c(OC)c1 (stereo unspecified) | i | -0.29 | i | i | i | i | x | x | x | x | x | x
COc1cc(OC)cc(N(C(=O)CNC(=O)c2cccs2)C(C(=O)NCC2CCCO2)c2ccccc2)c1 (stereo unspecified) | i | -0.02 | i | i | i | i | x | x | x | x | x | x
COc1ccccc1CN1CCNC(=O)C1CC(=O)N(C)Cc1ccon1 (stereo unspecified) | i | 0.46 | i | i | i | i | x | x | x | x | x | x
CC(=O)c1ccc(NC2=C(N3CCOCC3)C(=O)c3ccccc3C2=O)cc1 | i | 0.01 | i | i | i | i | x | x | x | x | x | x
COCCn1nnnc1C(c1cccc(OC)c1OC)N1CCN(C(=O)c2ccco2)CC1 (stereo unspecified) | i | 1.53 | i | i | i | i | x | x | x | x | x | x
COc1ccc(CCNC(=O)c2cc3c(=O)n4cccc(C)c4nc3n(Cc3ccco3)c2=N)cc1OC | i | 1.58 | i | i | i | i | x | x | x | x | x | x
CC(C)(C)c1ccc(Cn2c(=N)n(CC(O)c3ccco3)c3ccccc32)cc1 (stereo unspecified) | i | -6.23* | -7.3* | i | i | i | x | x | x | x | 66.7%* | i | TRPC4 sel inh 2=37.0%*;TRPC4 spec=11.0%*;HEK293 MPD ctr 2-1=i;HEK293 MPD ctr-1=8.7%*
O=C(O)c1cc(N=Cc2c(O)c3ccccc3oc2=O)ccc1O | i | 1.76 | i | i | i | i | x | x | x | x | x | x
Cc1ccc(S(=O)(=O)c2cc3c(=O)n4ccccc4nc3n(CCCN3CCOCC3)c2=N)cc1C | i | 0.35 | -6.22* | i | i | i | -249.5%* | 66.5%* | -51.5%* | 80.0%* | 66.0%* | i
CC(C)OCCCNC(=O)c1cn(C)c2ccc(S(=O)(=O)N(C)C3CCCCC3)cc2c1=O | i | -0.25 | i | i | i | i | x | x | x | x | x | x
COc1cc(/C=C2/C(=O)N(c3ccc(Br)cc3)N=C2C)cc(OC)c1OC | i | -0.1 | -5.44* | i | i | i | i | i | i | i | i | i
CC(C)c1c(O)nc(SCCC(=O)O)[nH]c1=O | i | -0.76 | i | i | i | i | x | x | x | x | x | x
COc1ccc(C(=O)Nc2c(-c3ccccc3)nc3ccccn23)c(OC)c1 | i | -1.55 | i | 20* | i | i | i | i | 12.5%* | 28.0%* | i | i
CC1(C)CC(=O)C2=C(C1)NC1=C(C(=O)c3ccccc31)C2c1ccccc1 (stereo unspecified) | i | 0.38 | i | i | i | i | x | x | x | x | x | x
COc1cc(/C=C/c2nc3ccc([N+](=O)[O-])cc3s2)ccc1OCC(=O)O | i | 1.85 | -6.68* | i | i | i | -69.0%* | i | -20.0%* | i | i | i
CN1CCN(CCCn2cnc3c(=O)oc4ccccc4c32)CC1 | i | -0.51 | -5.07* | i | i | i | -269.0%* | i | -48.5%* | i | i | i
NNC(=O)[C@H]1C[C@@H]1c1ccccc1 | i | 0 | i | i | i | i | x | x | x | x | x | x
Cn1c(/C=C/c2ccccc2)nc2ccccc21 | i | 0.72 | -7.92* | i | i | i | x | x | x | x | i | i | TRPC4 sel inh 2=23.0%*;TRPC4 spec=3.3%*;HEK293 MPD ctr 2-1=i;HEK293 MPD ctr-1=-204.0%*
N=c1c(C(=O)NCc2ccco2)cc2c(=O)n3ccccc3nc2n1Cc1ccccc1 | i | 0.51 | -7.09* | i | i | i | i | i | -39.5%* | 45.5%* | i | i
Cc1ccc(Nc2c(-c3ccccc3O)nc3cnccn23)cc1 | i | 1.79 | -6.56* | i | i | i | i | i | -11.0%* | 67.5%* | i | i
COc1ccc(C(=O)/C(C#N)=N/Nc2ccc([N+](=O)[O-])cc2)cc1 | i | 4.34 | -5.72* | i | i | i | i | i | i | i | i | i
